This is an account of results in PubChem BioAssay AID504383 (The Scripps Research Institute Molecular Screening Center, 2011).

Screen size: about 2,500 compounds; about 1,200 (48%) were called active.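 Rule for the calls: active = mean activation above the low control average plus 3 SD, as set in the primary screen (cut at about 12% in these data); inactive = the rest.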 The set was probably picked from earlier hits. This is one part of the list.

This experiment addresses Troponin I, cardiac muscle (Homo sapiens) + Troponin T, cardiac muscle (Homo sapiens) + Troponin C, slow skeletal and cardiac muscles (Homo sapiens) (UniProt P19429+P45379+P63316). The experiment is described as follows: calcium sensitizers of cardiac thin filaments – biochemical, IANBD-TnC fluorescence, triplicate, confirmation (AID 504383).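 Note: 0% = DMSO at 0.472 mM calcium and 100% = DMSO at 2.9 mM calcium.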 The settings on record: IANBD-labeled cardiac RTF, Ca2+ sensitivity fluorescence; at 7.2 µM; stronger effect = higher value; scaled from EC20 to saturating calcium; tested at EC20 calcium, 0.472 mM. A digest of the protocol: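 Assay system: labelled regulated thin filaments / Timing: 15 min at 25 °C / Detection: fluorescence intensity of labelled filaments / Measure: fluorescence gain scaled between EC20 and EC100 calcium controls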
For the compound `O=C(CSCc1ccco1)NC1CCCC1`, the activation was 13.6% (active).
`COc1ccc(/C=C2\SC(=O)NC2=S)cc1OC`: the activation was 7.81% (inactive).
As to `Cc1csc(NS(=O)(=O)c2cccc([N+](=O)[O-])c2)n1`, the activation is 10.9% (inactive).
The result for `CCOC(=O)[C@H]1[C@H]2COc3ccccc3[C@@H]2N2C(=O)CN(Cc3ccc(C)cc3)C(=O)[C@@]12C` reads 8.95% (inactive).
As to `CCOC(=O)c1cnc2ccccc2c1Nc1ccc(C(=O)O)cc1`, the activation was 161% (active).
The result for `O=C(O)[C@@H]1[C@H]2C[C@H]3c4[nH]c5ccccc5c4CCN3C[C@@H]2CC[C@@H]1O` reads 1.98% (inactive); that for `Cc1cc(C)n2nc(SCC(=O)N(C)Cc3ccccc3)nc2n1`, -3.59% (inactive).
In the case of `O=C1NC(=S)S/C1=C/c1ccc(N2CCOCC2)o1`, the activation is 18.5% (active).
The result for `NC(=O)CC(NC(=O)c1ccc(Br)cc1)c1ccc(N2CCN(c3ccc(F)cc3)CC2)c([N+](=O)[O-])c1` (centres undefined) reads 42.4% (active).
On to `O=C(OCCN1C(=O)c2cccc3c(N4CCOCC4)ccc(c23)C1=O)c1ccc(Cl)cc1Cl`, for which the activation is 39.1% (active).
The result for `COc1ccc(CCNC(=O)CN(C)S(=O)(=O)c2ccc3c(c2)CCC(=O)N3)cc1OC` reads 8.22% (inactive).
To `CC1(OC(=O)CCc2ccccc2)C(=O)C=C2C=C(c3ccc(C#N)cc3)N(C3CCCC3)C=C2C1=O` (centres undefined) belongs 5.7% (inactive); to `CC(=O)Nc1ccc2cc3ccc(NC(C)=O)cc3nc2c1`, 43% (active); to `Cc1cc(/C=N/NC(N)=S)c(O)c(/C=N/NC(N)=S)c1`, 480% (active).
Regarding `S=C(NCCCN1CCOCC1)Nc1ccc(-c2nc3ccccc3[nH]2)cc1`, the activation was 17% (active).
The result for `O=C(C1=C[C@@H](c2ccc(Br)cc2)C[C@@H](OCc2ccc(CO)cc2)O1)N1CCN(Cc2ccc3c(c2)OCO3)CC1` reads 4.22% (inactive); that for `CCN(CC)c1ccc2cc(C(C)=O)c(=O)oc2c1`, 0.78% (inactive); that for `CC1CCN(c2ccc3c(c2)S(=O)(=O)c2cccc(C(=O)NCc4ccc(F)cc4)c2C3=O)CC1`, 1.28% (inactive).
To `CCCC1C(c2ccccc2)C(C#N)(C#N)C2(C#N)CC1(N)NC2=O` (centres undefined) belongs 10.5% (inactive).
On to `COc1ccc(OC)c(/C=C/c2nc3ccccc3[nH]c2=O)c1`, for which the activation was 6.55% (inactive).
On to `Cc1ccc(/C=C2/SC(=O)NC2=S)o1`, for which the activation is 29.6% (active).
As for `Cc1ccc(NC2OC(C(O)CO)C(O)C2O)cc1[N+](=O)[O-]` (centres undefined), the activation is 8.56% (inactive).
For the compound `CC(COC(=O)c1ccccc1)(COC(=O)c1ccccc1)/[N+]([O-])=C/c1ccccc1`, the activation is 32% (active).
Turning to `CC(=O)Nc1ccc(SCC(=O)NNC(=O)CN(C)S(=O)(=O)c2ccc(C)cc2)cc1`, the activation was 98% (active).
For the compound `CC(=O)Nc1cccc(C(=O)/C=C/c2ccc(N(C)C)cc2)c1`, the activation was 15.4% (active).
For the compound `O=C(NCc1ccccc1)C1=C[C@H](C2CC2)C[C@H](OCc2ccc(CO)cc2)O1`, the activation is -0.14% (inactive).
With `Cc1c2c(n3c(nc4ccccc43)c1C#N)N(CCN1CCOCC1)CC2`, the activation is 10% (inactive).
The result for `O=C1/C(=C/c2ccc(N3CCCC3)cc2)NC(=S)N1C1CC1` reads 1.84% (inactive); that for `COc1cc(C(=O)NCc2nnc(SCC(=O)Nc3ccc4c(c3)OCO4)o2)cc(OC)c1OC`, 165% (active); that for `Cc1ccc(C)c(C(=O)CCC(=O)NCc2ccc(Cl)cc2)c1`, 10.5% (inactive).
On to `O=C1c2cccc3c(O)ccc(c23)C(=O)N1Cc1ccccc1`, for which the activation is 33.7% (active).
`COc1ccc(Nc2cccc3ccccc23)cc1`: the activation was 199% (active).
As to `O=C(c1ccc(Cl)cc1)n1cnc2ccccc21`, the activation was 7.26% (inactive).
As to `CN(Cc1ccccc1)C(=O)c1ccc(NC(=O)Cc2ccc(NC(=O)C3CCCN(S(=O)(=O)c4cccc([N+](=O)[O-])c4)C3)cc2)cc1` (centres undefined), the activation was 6.95% (inactive).
To `C=CCN1C(=O)C(Cc2cccc(Cl)c2)S/C1=N/N=C/c1ccco1` (centres undefined) belongs 6.48% (inactive); to `CC(=O)Oc1ccc2c(c1)Oc1cc(OC(C)=O)ccc1C21OC(=O)c2ccccc21`, 49.7% (active); to `O=[n+]1c2c(n([O-])c3ccccc31)CCC2`, 29.4% (active).
`CN(N=Nc1nc[nH]c1C(=O)NN)C1CCCCC1`: the activation is 12.9% (active).
To `O=C1NC(=NCc2ccccc2)S/C1=C\c1ccccc1` belongs 50.1% (active); to `CN1CCc2c(sc(/N=C/c3cccs3)c2C(N)=O)C1`, 2.64% (inactive); to `COc1ccccc1C(=O)Oc1ccc2c(c1)O/C(=C\c1ccncc1)C2=O`, 31.6% (active).
`Cc1ccc(NC(=O)c2cc(C(=O)c3cc(Cl)ccc3O)cn(-c3ccc(C)cc3)c2=O)cc1`: the activation was 15.1% (active).
Take `CCCC(=O)NCCCc1nc2ccccc2n1C`: the activation is 124% (active).
To `COc1ccc(-n2c(O)c(/C=N/NS(=O)(=O)c3ccc(C)c([N+](=O)[O-])c3)c3ccccc3c2=O)cc1OC` belongs 3.31% (inactive); to `Cc1[nH]c(C)c(S(=O)(=O)N2c3ccccc3CC2C)c1C(=O)N1CCCCC1` (centres undefined), 137% (active); to `CCCN(CCC)CC(O)Cn1cc(/C=C/C(=O)c2cccs2)c2ccccc21` (centres undefined), 11.6% (inactive).
On to `Cc1ccccc1NC(=O)c1nnn(-c2ccc3c(c2)OCCO3)c1N`, for which the activation was 5.33% (inactive).
`C[C@H](O)C(=O)C1=Nc2c(nc(N)[nH]c2=O)NC1`: the activation was -0.23% (inactive).
Consider `COc1ccc(N/C=C\C(=O)c2ccc(Br)cc2)cc1OC`, for which the activation was 59.4% (active).
The result for `O=C(CSc1nnc(COc2ccccc2)o1)N1CCN(c2ccccc2)CC1` reads 55.2% (active); that for `CCOc1cc(N2CCOCC2)c(OCC)cc1NC(=O)CCS(=O)(=O)c1ccc(Cl)cc1`, 72% (active); that for `C=CCNC(=S)NNC(=O)c1ccc(OCC(C)C)cc1`, 4.58% (inactive).
The result for `O=C(CSc1nc2cc(Cl)ccc2s1)c1cc2ccccc2o1` reads 107% (active); that for `Cc1nnc(-c2ccccc2)c(=O)n1/N=C/c1c(O)ccc2ccccc12`, 5.78% (inactive); that for `CCCCCCc1cc2cc(-c3nnc(-c4ccccc4)o3)c(=O)oc2cc1O`, 4.49% (inactive).
Regarding `CN(C)c1ccc(/C=C2\SC(=O)N(CCc3nnc(N)s3)C2=O)cc1`, the activation is 5.55% (inactive).
With `COc1ccc(/C=C/c2nc3sc4c(c3c(=O)o2)CCC4)cc1`, the activation was 292% (active).
With `Cc1cc2c(cc1S(=O)(=O)CCC(=O)NCCc1ccccc1)OCC(=O)N2`, the activation was 32.7% (active).
In the case of `CCC1C/C(=C\c2cc(OC)c(OC)cc2OC)C(=O)/C(=C/c2cc(OC)c(OC)cc2OC)C1` (centres undefined), the activation is 21.3% (active).
Take `COc1ccc(/C=N/N=C2/CC(C)(C)Cc3n[nH]c(=O)cc32)cc1`: the activation was 955% (active).
On to `Cc1ccc(/C=C2/NC(=O)N(Cc3ccccc3F)C2=O)s1`, for which the activation is 7.33% (inactive).
Consider `CCN(CC)c1ccc(/C=C/C(=O)C2C(=O)C=C(C)OC2=O)cc1` (centres undefined), for which the activation is 3.69% (inactive).
To `CCOc1ccccc1C=NNC(=O)CCCCC(=O)NN=Cc1ccccc1OCC` belongs 6.22% (inactive); to `CCN(CC)c1ccc2cc(-c3nnc(-c4ccccc4)o3)c(=O)oc2c1`, 232% (active).
